Results reported in ChEMBL document CHEMBL3259808, “Optimization of antitrypanosomatid agents: identification of nonmutagenic drug candidates with in vivo activity” (J Med Chem, 2014).
Active and inactive are the calls of the source. No cut-off for these calls is given here.

Legend:
Trypanosoma cruzi [1] = test: Antitrypanosomal activity against Trypanosoma cruzi Tulahuen 2 epimastigotes assessed as growth inhibition after 5 days; type: functional, organism-based; conditions: Trypanosoma cruzi, Tulahuen 2, 120 h
Outline: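 Epimastigotes were grown axenically at 28 °C in BHI-tryptose with 5% FBS and seeded from a 5–7 day culture at 1 × 10⁶ cells/mL. Drug from a DMSO stock was added (final DMSO ≤0.4%; the control contained 0.4% DMSO). Duplicates were run. A600 was read at day 5, and % inhibition was calculated relative to day-0 and control readings. IC50 = concentration that halves the absorbance ratio.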

Trypanosoma cruzi [2] = test: Antitrypanosomal activity against Trypanosoma cruzi Dm 28c epimastigotes assessed as growth inhibition after 5 days; type: functional, organism-based; conditions: 120 h
Trypanosoma cruzi [3] = test: Antitrypanosomal activity against Trypanosoma cruzi Sylvio X-10 amastigotes infected in African green monkey Vero cells assessed as eradication of amastigotes after 5 days by Giemsa staining-based assay; type: functional, organism-based; conditions: Sylvio X-10, Vero, 120 h
Outline: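 VERO cells in RPMI 1640 with 10% hiFCS were allowed to adhere for 24 h at 37 °C in 5% CO₂, then infected with tissue-derived trypomastigotes at 10:1. Free parasites were washed off after 24 h, and cultures were treated at five compound doses (text gives 72 h / 5 days). Cultures were methanol-fixed and Giemsa-stained, and infected cells were counted among 300. Quadruplicates were run in three independent experiments. IC50/IC90 were obtained by sigmoidal regression.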

[4] = Selectivity index, ratio of IC50 for African green monkey Vero cells to IC50 for Trypanosoma cruzi Sylvio X-10 amastigotes; type: toxicity, cell-based; conditions: read-out: Ratio IC50
Outline: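 VERO cytotoxicity: cells exposed 48 h at 37 °C, 5% CO2 to serial dilutions from a maximum of 2000 μM (DMSO stocks; DMSO <0.1% control); growth inhibition read by MTT at 570 nm. Amastigote IC50: Sylvio X-10-infected VERO cells, five doses, infected cells counted among 300 (Giemsa), quadruplicate, three experiments, sigmoidal fit. SI = IC50 VERO / IC50 amastigote.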

[5] = Selectivity index, ratio of IC50 for human RBC to IC50 for Trypanosoma cruzi Sylvio X-10 amastigotes
Outline: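 Hemolysis: washed human erythrocytes (2% w/v in PBS) incubated 24 h at 37 °C with compound at final 50, 100 and 200 μM. Ten replicates per concentration. Hemoglobin release read at 405 nm against water lysis as 100%; amphotericin B 1.5 μM was the positive control. SI = IC50 red cells / parasite IC50 (Sylvio X-10 amastigotes or Tulahuen 2 epimastigotes).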

[6] = Selectivity index, ratio of IC50 for mouse J774.1 cells to IC50 for Trypanosoma cruzi Sylvio X-10 amastigotes; type: toxicity; conditions: read-out: Ratio IC50
Outline: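 J774.1 macrophages grown in DMEM with 10% heat-inactivated FCS and allowed to attach 48 h, then exposed 48 h at 37 °C to 12.5–400.0 μM. Triplicates. MTT 0.1 mg/mL for 3 h, read at 560 nm; IC50 by linear regression against the solvent control. SI = IC50 J774.1 / parasite IC50 (Sylvio X-10 amastigotes or Tulahuen 2 epimastigotes, the latter measured by A600 growth inhibition at day 5).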

Trypanosoma cruzi [7] = test: Antitrypanosomal activity against Trypanosoma cruzi Sylvio X-10 amastigotes infected in African green monkey Vero cells assessed as eradication of amastigotes at 5 uM after 5 days by optical microscopic analysis; type: functional, organism-based; conditions: in the assay text read “after 72 hrs” for “after 5 days”
Outline: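 VERO cells infected with Sylvio X-10 parasites were treated with 5 μM compound and examined by optic microscopy after 72 h of incubation for intracellular amastigotes and trypomastigotes.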

Salmonella typhimurium [8] = test: Mutagenic activity in Salmonella typhimurium TA98 at 3.1 to 250 ug/plate by Ames test; type: toxicity, organism-based; conditions: salmonella enterica subsp. enterica serovar typhimurium
Outline: (§1)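 Ames plate-incorporation assay with S. typhimurium TA98 in Vogel-Bonner E minimal glucose agar. Toxicity toward the bacteria was checked first. DMSO solutions were run in triplicate at five consecutive third-dilutions, starting at the highest non-toxic dose. Positive controls were 4-nitro-o-phenylenediamine (20.0 μg/plate) and 2-aminofluorene (10.0 μg/plate); DMSO was the negative control. Revertants were counted manually. A compound was called mutagenic when revertants were at least twice the negative control at two or more consecutive doses.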

Salmonella typhimurium [9] = test: Mutagenic activity in Salmonella typhimurium TA98 at 3.1 to 250 ug/plate by Ames test in presence of mouse liver S9 fraction; type: toxicity, organism-based; conditions: salmonella enterica subsp. enterica serovar typhimurium; outline: as §1
Salmonella typhimurium [10] = test: Mutagenic activity in Salmonella typhimurium TA100 at 0.06 to 5 ug/plate by Ames test; type: toxicity, organism-based; conditions: salmonella enterica subsp. enterica serovar typhimurium
Outline: (§2)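 Direct plate incubation on minimal glucose agar (Vogel-Bonner E). Compound toxicity to the bacteria was checked first. DMSO solutions were tested at five consecutive 3-fold dilutions, starting from the highest non-toxic dose, in triplicate, without metabolic activation. DMSO served as negative control. Revertants were counted manually; mutagenic = revertants at least double the negative control at two or more consecutive doses.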

Salmonella typhimurium [11] = test: Mutagenic activity in Salmonella typhimurium TA100 at 0.06 to 5 ug/plate by Ames test in presence of mouse liver S9 fraction; type: toxicity, organism-based; conditions: salmonella enterica subsp. enterica serovar typhimurium
Outline: (§3)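 Plate-incorporation Ames test on minimal glucose agar with 500 μL Aroclor-treated mouse liver S9 added. DMSO solutions were tested at five consecutive 3-fold dilutions from the highest non-toxic dose, in triplicate, with a DMSO negative control. Revertants were counted manually; a compound was scored mutagenic when revertants were at least twice the negative control for two or more consecutive doses.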

Salmonella typhimurium [12] = test: Mutagenic activity in Salmonella typhimurium TA102 at 0.06 to 5 ug/plate by Ames test; type: toxicity, organism-based; conditions: salmonella enterica subsp. enterica serovar typhimurium; outline: as §2
Salmonella typhimurium [13] = test: Mutagenic activity in Salmonella typhimurium TA102 at 0.06 to 5 ug/plate by Ames test in presence of mouse liver S9 fraction; type: toxicity, organism-based; conditions: salmonella enterica subsp. enterica serovar typhimurium; outline: as §3
Salmonella typhimurium [14] = test: Mutagenic activity in Salmonella typhimurium TA1535 at 0.06 to 5 ug/plate by Ames test; type: toxicity, organism-based; conditions: salmonella enterica subsp. enterica serovar typhimurium; outline: as §2
Salmonella typhimurium [15] = test: Mutagenic activity in Salmonella typhimurium TA1535 at 0.06 to 5 ug/plate by Ames test in presence of mouse liver S9 fraction; type: toxicity, organism-based; conditions: salmonella enterica subsp. enterica serovar typhimurium; outline: as §3
Salmonella typhimurium [16] = test: Mutagenic activity in Salmonella typhimurium TA1537 at 0.06 to 5 ug/plate by Ames test; type: toxicity, organism-based; conditions: salmonella enterica subsp. enterica serovar typhimurium; outline: as §2
Salmonella typhimurium [17] = test: Mutagenic activity in Salmonella typhimurium TA1537 at 0.06 to 5 ug/plate by Ames test in presence of mouse liver S9 fraction; type: toxicity, organism-based; conditions: salmonella enterica subsp. enterica serovar typhimurium; outline: as §3
[18] = Stability of the compound in aqueous solution assessed as compound remaining at 1 mM at pH 6 after 1 hr by TLC analysis; type: physicochemical; conditions: aqueous solution, pH 6; read-out: Stability
Outline: (§4)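 DMSO stocks diluted to final 1 mM in KCl·HCl pH 1.0, citrate pH 6.0, Tris·HCl pH 7.4 or borax·HCl pH 9.0 buffer. Incubated 1 h at 37 °C, then ethyl acetate extracts checked by TLC for decomposition products.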

[19] = Stability of the compound in aqueous solution assessed as compound remaining at 1 mM at pH 7.4 after 1 hr by TLC analysis; type: physicochemical; conditions: aqueous solution, pH 7.4; read-out: Stability; outline: as §4
[20] = Stability of the compound in aqueous solution assessed as compound remaining at 1 mM at pH 9 after 1 hr by TLC analysis; type: physicochemical; conditions: aqueous solution, pH 9; read-out: Stability; outline: as §4
[21] = Stability of the compound in aqueous solution assessed as compound remaining at 1 mM at pH 1 after 1 hr by TLC analysis; type: physicochemical; conditions: read-out: Stability; outline: as §4
[22] = Stability of the compound in eumulgin HRE 40, sodium oleate, soya phosphatidylcholine, cholesterol, and phosphate buffer at pH 7.4 at 4 degC; type: physicochemical
Outline: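 Storage stability of the compound in vehicle V2, a microemulsion of surfactant (Eumulgin HRE 40/sodium oleate/soya phosphatidylcholine, 10%), cholesterol oil phase (10%) and pH 7.4 phosphate buffer (80%), followed over 1 week at 4 °C.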

Br.C=CCn1c(-c2ccccc2)cs\c1=N/N=C/C=C/c1ccco1.O
IC50 (Trypanosoma cruzi [1]): 3.2 µM | IC50 (Trypanosoma cruzi [2]): 4 µM | IC50 (Trypanosoma cruzi [3]): < 240 nM | selectivity ratio [4]: > 1000 | Ratio IC50 [5]: > 196 | selectivity ratio [6]: > 120 | Activity (Trypanosoma cruzi [7]): Active | Activity (Salmonella typhimurium [8]): Non-toxic | Activity (Salmonella typhimurium [9]): Non-toxic | Activity (Salmonella typhimurium [10]): Non-toxic | Activity (Salmonella typhimurium [11]): Non-toxic | Activity (Salmonella typhimurium [12]): Non-toxic | Activity (Salmonella typhimurium [13]): Non-toxic | Activity (Salmonella typhimurium [14]): Non-toxic | Activity (Salmonella typhimurium [15]): Non-toxic | Activity (Salmonella typhimurium [16]): Non-toxic | Activity (Salmonella typhimurium [17]): Non-toxic | remaining at 1 h, 1000 µM [18]: > 95% | remaining at 1 h, 1000 µM [19]: > 95% | remaining at 1 h, 1000 µM [20]: > 95% | remaining at 1 h, 1000 µM [21]: 90% | Stability [22]: Stable
